Experimental data from ChEMBL document CHEMBL3612039, “Design, synthesis and evaluation of novel polypharmacological antichlamydial agents” (Eur J Med Chem, 2015).
Activity calls are given as the source filed them. No cut-off for these calls is given here.

Columns and labels:
[1] = tested on: Yersinia pseudotuberculosis; experiment: Inhibition of type 3 secretion system in Yersinia pseudotuberculosis by yopE luciferase reporter gene assay
Method in brief: (§1)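 T3S inhibition in bacterial cultures measured with a yopE luciferase reporter gene. Compound used in two-fold dilutions from 100 to 12,5 at 1% final DMSO. Result given as percent inhibition relative to 1% DMSO-treated controls.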

Chlamydia pneumoniae = experiment: Antichlamydial activity against Chlamydia pneumoniae T45 infected in human HeLa cells assessed as growth inhibition at 50 uM after 24 to 48 hrs by microscopic analysis; type: functional
Chlamydia trachomatis [2] = experiment: Antichlamydial activity against Chlamydia trachomatis L2 serovar VR-902B infected in human HeLa cells assessed as growth inhibition at 50 uM after 24 to 48 hrs by microscopic analysis; type: functional
[3] = Cytotoxicity against human HeLa cells assessed as cell viability at 50 uM after 48 hrs by resazurin based fluorescence assay; conditions: read-out: Activity
[4] = tested on: Yersinia pseudotuberculosis; experiment: Antimicrobial activity against Yersinia pseudotuberculosis after 20 hrs; type: functional
Method in brief: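 Overnight culture diluted into Mueller Hinton broth containing compound at 100, 50, 25 or 12, incubated 37 °C for 20 h; bacterial growth scored by visual inspection to give minimum inhibitory concentration.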

[5] = Aqueous solubility of the compound; type: physicochemical; conditions: buffer
[6] = tested on: Yersinia pseudotuberculosis; experiment: Inhibition of type 3 secretion system in Yersinia pseudotuberculosis at 100 uM by yopE luciferase reporter gene assay; method in brief: as §1
Chlamydia trachomatis [7] = experiment: Antichlamydial activity against Chlamydia trachomatis L2 serovar VR-902B infected in human HeLa cells assessed as growth inhibition at 50 uM after 24 to 48 hrs by microscopic analysis in presence of iron sulfate; type: functional, organism-based
[8] = tested on: Yersinia pseudotuberculosis; experiment: Inhibition of phosphatase activity of secreted YopH in Yersinia pseudotuberculosis at 12 to 100 uM by orthogonal assay
Method in brief: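 Orthogonal test of T3S inhibition in bacterial cultures that reads the phosphatase activity of secreted YopH effector protein. Compound used in two-fold dilutions from 100 to 12,5 at 1% final DMSO. Result given as percent inhibition relative to 1% DMSO-treated controls.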

Compound | inhibition [1] | inhibition (Chlamydia pneumoniae) | inhibition at 50 µM (Chlamydia trachomatis [2]) [%] | viability at 48 h, 50 µM [3] [%] | MIC [4] [µM] | inhibition at 50 µM (Chlamydia pneumoniae) [%] | solubility [5] | inhibition [6] | growth inhibition (GI) (Chlamydia trachomatis [7]) | inhibition (Chlamydia trachomatis [2]) | inhibition [8]
Cc1cc(NS(=O)(=O)c2ccc(C(=O)N/N=C/c3ccc(O)cc3O)cc2)no1 | Dose-dependent effect | inactive | 47.4 | > 70 | > 100 |  |  |  |  |  | 
CCN(CC)c1ccc(/C=N/NC(=O)c2ccc(/C=C/C(=O)Nc3ccc(S(=O)(=O)Nc4cc(C)on4)cc3)cc2)c(O)c1 | Dose-dependent effect |  | 28 |  | > 100 | 22.4 | Insoluble |  |  |  | 
Cc1cc(NS(=O)(=O)c2ccc(NC(S)=NCc3ccccc3)cc2)no1 |  | inactive | 26.9 | > 70 | > 100 |  |  |  |  |  | 
Cc1cc(NS(=O)(=O)c2ccc(NC(=O)/C=C/c3ccc(C(=O)N/N=C/c4cc(Cl)cc(Cl)c4O)cc3)cc2)no1 | Dose-dependent effect | inactive | 14.6 | > 70 | > 100 |  |  |  |  |  | 
Cc1cc(NS(=O)(=O)c2ccc(NC(=O)/C=C/c3ccc(C(=O)N/N=C/c4cc(Br)ccc4O)cc3)cc2)no1 | Dose-dependent effect | inactive | 21.5 | > 70 | > 100 |  |  |  |  |  | 
Cc1cc(NS(=O)(=O)c2ccc(C(=O)N/N=C/c3cc(Br)cc(Br)c3O)cc2)no1 | Dose-dependent effect |  | 65.2 | > 70 | > 100 | 99.4 |  | Active | inactive |  | 
Cc1cc(NS(=O)(=O)c2ccc(NC(=S)NCc3ccccc3O)cc2)no1 |  | inactive |  | > 70 | > 100 |  |  |  |  | inactive | 
Cc1cc(NS(=O)(=O)c2ccc(NC(=O)Nc3ccc(O)cc3)cc2)no1 |  | inactive | 9.6 | > 70 | > 100 |  |  |  |  |  | 
Cc1cc(NS(=O)(=O)c2ccc(NC(=O)NCc3ccccc3)cc2)no1 |  | inactive | 18.5 | > 70 | > 100 |  |  |  |  |  | 
Cc1cc(NS(=O)(=O)c2ccc(NC(=S)Nc3ccc(O)cc3)cc2)no1 |  |  |  | > 70 | > 100 | 60.8 |  |  |  | inactive | 
Cc1cc(NS(=O)(=O)c2ccc(C(=O)N/N=C/c3cc(Cl)cc(Cl)c3O)cc2)no1 | Dose-dependent effect | inactive | 24.2 | > 70 | > 100 |  |  |  |  |  | 
Cc1cc(NS(=O)(=O)c2ccc(NC(=O)/C=C/c3ccc(C(=O)N/N=C/c4cccc(F)c4O)cc3)cc2)no1 | Dose-dependent effect | inactive | 33.4 | > 70 | > 100 |  |  |  |  |  | 
Cc1cc(NS(=O)(=O)c2ccc(NC(=O)NCc3ccccc3O)cc2)no1 |  | inactive |  | > 70 | > 100 |  |  |  |  | inactive | 
Cc1cc(NS(=O)(=O)c2ccc(NC(=O)NC3CCCCC3)cc2)no1 |  | inactive | 14.8 | > 70 | > 100 |  |  |  |  |  | 
Cc1cc(NS(=O)(=O)c2ccc(NC(=O)c3sc4cc(Cl)ccc4c3Cl)cc2)no1 |  |  |  |  |  |  |  | inactive | Active |  | inactive
Cc1cc(NS(=O)(=O)c2ccc(NC(=S)NC3CCCCC3)cc2)no1 |  | inactive | 26.9 | > 70 | > 100 |  |  |  |  |  | 
CCN(CC)c1ccc(/C=N/NC(=O)c2ccc(S(=O)(=O)Nc3cc(C)on3)cc2)c(O)c1 | Dose-dependent effect |  | 83 | > 70 | > 100 | 100 |  |  | inactive |  | 
